Experimental data as given in ChEMBL document CHEMBL1131628 (J Med Chem, 1998).
Each block holds one compound with its values, some of them ahead of it.

How the values were obtained:
[1] = target: T1, Endothelin-1 receptor (Rattus norvegicus, UniProt P26684); assay: Binding affinity for endothelin A receptor by measuring its ability to displace [125I]ET1 from prolactin secreting rat pituitary cells(MMQ); type: cell-based, Pituitary gland cell
T1 sequence (P26684 whole entry): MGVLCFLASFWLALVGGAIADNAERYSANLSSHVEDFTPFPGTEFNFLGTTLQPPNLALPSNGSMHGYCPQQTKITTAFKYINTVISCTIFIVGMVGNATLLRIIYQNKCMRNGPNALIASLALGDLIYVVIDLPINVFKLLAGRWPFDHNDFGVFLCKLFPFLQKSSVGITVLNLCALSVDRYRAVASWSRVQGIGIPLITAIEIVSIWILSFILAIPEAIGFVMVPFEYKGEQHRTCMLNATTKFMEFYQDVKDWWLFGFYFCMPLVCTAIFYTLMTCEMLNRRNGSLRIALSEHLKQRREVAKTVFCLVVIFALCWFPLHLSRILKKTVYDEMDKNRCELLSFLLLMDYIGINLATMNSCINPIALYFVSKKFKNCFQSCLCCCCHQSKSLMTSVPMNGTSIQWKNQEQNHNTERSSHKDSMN

[2] = target: T2, Endothelin receptor type B (Homo sapiens, UniProt P24530); assay: Tested for binding affinity for human Endothelin B receptor by measuring its ability to displace [125I]ET-3 from chinese hamster ovary cells(CHO); type: cell-based
T2 sequence (P24530 whole entry): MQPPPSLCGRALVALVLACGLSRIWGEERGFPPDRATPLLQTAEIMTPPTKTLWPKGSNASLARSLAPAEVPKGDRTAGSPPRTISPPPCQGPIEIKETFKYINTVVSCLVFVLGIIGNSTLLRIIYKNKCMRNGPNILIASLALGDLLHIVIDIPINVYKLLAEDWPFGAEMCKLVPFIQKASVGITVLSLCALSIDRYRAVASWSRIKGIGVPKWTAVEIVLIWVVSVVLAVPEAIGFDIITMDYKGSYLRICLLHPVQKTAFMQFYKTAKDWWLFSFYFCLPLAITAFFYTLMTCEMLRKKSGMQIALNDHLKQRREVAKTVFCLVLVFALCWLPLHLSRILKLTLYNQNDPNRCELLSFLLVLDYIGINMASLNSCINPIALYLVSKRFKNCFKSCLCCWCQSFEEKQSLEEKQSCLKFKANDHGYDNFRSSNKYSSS

[3] = target: T3, Endothelin-1 receptor (Homo sapiens, UniProt P25101); assay: Tested for binding affinity for human Endothelin A receptor by measuring its ability to displace [125I]ET1 from chinese hamster ovary cells(CHO); type: cell-based
T3 sequence (P25101 whole entry): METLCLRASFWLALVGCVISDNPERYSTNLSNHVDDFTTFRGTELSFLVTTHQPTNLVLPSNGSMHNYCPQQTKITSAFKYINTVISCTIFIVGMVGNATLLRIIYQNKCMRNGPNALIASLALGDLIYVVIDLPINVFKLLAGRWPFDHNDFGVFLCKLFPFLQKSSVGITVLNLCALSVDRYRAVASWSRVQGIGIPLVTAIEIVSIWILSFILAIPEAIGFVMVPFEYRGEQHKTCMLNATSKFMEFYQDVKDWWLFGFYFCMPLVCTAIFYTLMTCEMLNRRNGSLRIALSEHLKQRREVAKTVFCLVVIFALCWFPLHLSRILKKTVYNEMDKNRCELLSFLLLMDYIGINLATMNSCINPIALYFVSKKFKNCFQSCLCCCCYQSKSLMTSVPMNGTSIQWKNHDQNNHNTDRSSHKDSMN

[4] = Pharmacokinetic profile Cmax was evaluated in rats; type: ADME, organism-based; conditions: rat, in vivo
How it was run: (§1)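 Male Sprague-Dawley rats, n = 4 per group, 10 mg/kg iv (jugular slow bolus) or oral gavage, 10 mg/mL in ethanol–propylene glycol–D5W (20:30:50) with 1 equiv NaOH. Tail-vein plasma taken 0.1 (iv only) to 12 h, assayed by HPLC after extraction. AUC by trapezoidal rule extrapolated to infinity; T1/2 from terminal rate constant; F as oral/iv AUC.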

[5] = Bioavailability in rat; type: ADME, organism-based; conditions: in vivo; how it was run: as §1
[6] = Pharmacokinetic profile-half life was evaluated in rats upon oral administration; type: ADME, organism-based; conditions: rat, in vivo; how it was run: as §1
[7] = Pharmacokinetic profile AUC was evaluated in rats; type: ADME, organism-based; set-up: concentration or dose not given beside the values; conditions: rat, in vivo; how it was run: as §1
[8] = Pharmacokinetic profile-half life was evaluated in rats upon intravenous administration; type: ADME, organism-based; conditions: rat, in vivo; how it was run: as §1
[9] = target: T3, Endothelin-1 receptor; assay: Tested for binding affinity for human Endothelin A receptor by measuring its ability to displace [125I]-ET-1 from chinese hamster ovary cells(CHO); type: cell-based
[10] = target: T2, Endothelin receptor type B; assay: Tested for binding affinity for human Endothelin B receptor by measuring its ability to displace [125I]-ET-3 from chinese hamster ovary cells(CHO); type: cell-based

Structure (SMILES): CCCCN(CCCC)C(=O)CN1C[C@H](c2ccc3c(c2)OCO3)[C@@H](C(=O)O)[C@@H]1CCCC(C)C
IC50 [1]: 2.5 nM

Structure (SMILES): CCCCN(CCCC)C(=O)CN1C[C@H](c2ccc3c(c2)OCO3)[C@@H](C(=O)O)[C@@H]1CCCC1OCCO1
IC50 [1]: 7 nM

Structure (SMILES): C/C=C\C(C)(C)C[C@H]1[C@H](C(=O)O)[C@@H](c2ccc3c(c2)OCO3)CN1CC(=O)N(CCCC)CCCC
Cmax [4]: 1.49 µg/mL
bioavailability [5]: 32.2%
IC50 [2]: 92700 nM
half-life [6]: 3.58 h
AUC [7]: 2.62 µg·h/mL
half-life [8]: 1.6 h
IC50 [3]: 1 nM

Structure (SMILES): CCCCN(CCCC)C(=O)CN1C[C@H](c2ccc3c(c2)OCO3)[C@@H](C(=O)O)[C@@H]1CC(C)(C)C=C(C)C
IC50 [1]: 2.7 nM

Structure (SMILES): CCCCN(CCCC)C(=O)CN1C[C@H](c2ccc3c(c2)OCO3)[C@@H](C(=O)O)[C@@H]1CCc1ccoc1
IC50 [1]: 2.2 nM

Structure (SMILES): Cc1cc2c(cc1CC(=O)c1ccsc1S(=O)(=O)Nc1onc(C)c1Cl)OCO2
bioavailability [5]: 60%
Ki [9]: 0.43 nM
half-life [8]: 6.7 h
Ki [10]: > 4300 nM

Structure (SMILES): CCCCN(CCCC)C(=O)CN1C[C@H](c2ccc3c(c2)OCO3)[C@@H](C(=O)O)[C@@H]1CC/C=C(/C)CC
IC50 [1]: 0.86 nM

Structure (SMILES): CCCCN(CCCC)C(=O)CN1C[C@H](c2ccc3c(c2)OCO3)[C@@H](C(=O)O)[C@@H]1CCC1SCCS1
IC50 [1]: 4.5 nM

Structure (SMILES): CCCOc1ccc2c(c1)[C@@H](c1ccc(OC)cc1OCCO)[C@H](C(=O)O)[C@H]2c1ccc2c(c1)OCO2
bioavailability [5]: 66%
half-life [8]: 3.3 h

Structure (SMILES): CCCCN(CCCC)C(=O)CN1C[C@H](c2ccc3c(c2)OCO3)[C@@H](C(=O)O)[C@@H]1CC(C)(C)CCC
Cmax [4]: 1.48 µg/mL
bioavailability [5]: 76.8%
IC50 [2]: 2800 nM
half-life [6]: 3.85 h
AUC [7]: 7.06 µg·h/mL
half-life [8]: 2.45 h
IC50 [1]: 1.3 nM
IC50 [3]: 0.29 nM

Structure (SMILES): CCCCN(CCCC)C(=O)CN1C[C@H](c2cc(OC)c3c(c2)OCO3)[C@@H](C(=O)O)[C@@H]1CC(C)(C)CCC [ABT-546]
Cmax [4]: 1.69 µg/mL
bioavailability [5]: 47.7%
half-life [6]: 2.5 h
AUC [7]: 3.27 µg·h/mL
half-life [8]: 1.6 h
IC50 [1]: 0.56 nM

Structure (SMILES): COc1ccccc1Oc1c(NS(=O)(=O)c2ccc(C)cn2)nc(-c2ccnc(-c3nnn[nH]3)c2)nc1OCCO [CLAZOSENTAN]
Ki [9]: 0.13 nM
half-life [8]: 0.8 h
Ki [10]: 175 nM

Structure (SMILES): COc1ccc(C(=O)/C(Cc2cc(OC)c(OC)c(OC)c2)=C(\C(=O)[O-])c2ccc3c(c2)OCO3)cc1.[Na+] [PD-156707 SODIUM]
bioavailability [5]: 41%
half-life [8]: 1 h
Ki [10]: 139 nM

Further lines, results first:

IC50 [1]: 5.2 nM
Structure (SMILES): C=C(C)CCC[C@H]1[C@H](C(=O)O)[C@@H](c2ccc3c(c2)OCO3)CN1CC(=O)N(CCCC)CCCC

IC50 [1]: 12 nM
Structure (SMILES): CCCCN(CCCC)C(=O)CN1C[C@H](c2ccc3c(c2)OCO3)[C@@H](C(=O)O)[C@@H]1CCC1CCCO1 (stereo partly specified)

IC50 [2]: 42000 nM
IC50 [1]: 0.51 nM
IC50 [3]: 1.06 nM
Structure (SMILES): CCCCN(CCCC)C(=O)CN1C[C@H](c2ccc3c(c2)OCO3)[C@@H](C(=O)O)[C@@H]1CCn1cccn1

IC50 [1]: 2.4 nM
Structure (SMILES): CCCCN(CCCC)C(=O)CN1C[C@H](c2ccc3c(c2)OCO3)[C@@H](C(=O)O)[C@@H]1CCc1ncco1

IC50 [1]: 5 nM
Structure (SMILES): CCCCN(CCCC)C(=O)CN1C[C@H](c2ccc3c(c2)OCO3)[C@@H](C(=O)O)[C@@H]1CCN1C(=O)CCC1=O

IC50 [1]: 0.64 nM
Structure (SMILES): CCCCN(CCCC)C(=O)CN1C[C@H](c2ccc3c(c2)OCO3)[C@@H](C(=O)O)[C@@H]1CCC=C1CC1

IC50 [1]: 16 nM
Structure (SMILES): CCCCN(CCCC)C(=O)CN1C[C@H](c2ccc3c(c2)OCO3)[C@@H](C(=O)O)[C@@H]1CCC(C)CC (stereo partly specified)

IC50 [1]: 2.3 nM
Structure (SMILES): CCCCN(CCCC)C(=O)CN1C[C@H](c2ccc3c(c2)OCO3)[C@@H](C(=O)O)[C@@H]1CCC1OCCO1

IC50 [1]: 0.78 nM
Structure (SMILES): C/C=C\CC[C@H]1[C@H](C(=O)O)[C@@H](c2ccc3c(c2)OCO3)CN1CC(=O)N(CCCC)CCCC

Ki [10]: > 50000 nM
Structure (SMILES): Cc1noc(NS(=O)(=O)c2cccc3c(N(C)C)cccc23)c1C [BMS-182874]
